Measurements from ChEMBL document CHEMBL4350961, “Discovery of Pyrrolo[3,2- d]pyrimidin-4-one Derivatives as a New Class of Potent and Cell-Active Inhibitors of P300/CBP-Associated Factor Bromodomain” (J Med Chem, 2019).
Calls of active or inactive are those of the source.

Assays:
[1] = target: Homeodomain-interacting protein kinase 1 (Homo sapiens) (UniProt Q86Z02); experiment: Inhibition of recombinant human activated HIPK1 (158 to 555 residues) at 10 uM using myelin basic protein as substrate measured after 40 mins in presence of [gamma33P]ATP by scintillation counting method
[2] = test system: SNF-related serine/threonine-protein kinase (Homo sapiens), Q9NRH2 [UNDEFINED MUTATION]; experiment: Inhibition of human SNRK E97G/P116A mutant (65 to 409 residues) using KKLRRTLSFAEPG as substrate measured after 40 mins in presence of [gamma33P]ATP by scintillation counting method
In short: (§1)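 Kinase panel of 422 kinases screened by Eurofins KinaseProfiler at a single test-compound concentration of 10 µM.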

[3] = target: Bone morphogenetic protein receptor type-1B (Homo sapiens) (UniProt O00238); experiment: Inhibition of recombinant human ALK6 (148 to end residues) at 10 uM using casein as substrate measured after 40 mins in presence of [gamma33P]ATP by scintillation counting method
[4] = target: 5'-AMP-activated protein kinase catalytic subunit alpha-2 (Homo sapiens) (UniProt P54646); experiment: Inhibition of recombinant full-length human AMPKalpha2 at 10 uM using AMARAASAAALARRR as substrate measured after 40 mins in presence of [gamma33P]ATP by scintillation counting method
[5] = target: Nucleosome-remodeling factor subunit BPTF (Homo sapiens, UniProt Q12830); experiment: Binding affinity to human N-terminal His-tagged FALZ assessed as change in melting temperature at 10 uM by SYPRO orange dye-based fluorescence assay
In short: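 Thermal shift with His-tagged human bromodomain at 2 μM final in 10 mM HEPES pH 7.5, 500 mM NaCl. Compound at 10 μM final with 0.1% DMSO; SYPRO Orange at 1:1000. Equilibrated 3 min at 25 °C, then heated from 25 to 95 °C at 1 °C/min. Melting temperature shift taken from fluorescence; at least duplicate.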

[6] = target: MAPK/MAK/MRK overlapping kinase (Homo sapiens) (UniProt Q9UQ07); experiment: Inhibition of recombinant human MOK (1 to 343 residues) at 10 uM using RSRSRSRSRSRSRSR as substrate measured after 40 mins in presence of [gamma33P]ATP by scintillation counting method
[7] = target: Bromodomain-containing protein 3 (Homo sapiens) (UniProt Q15059); experiment: Binding affinity to human partial length BRD3 bromodomain 2 (G306 to P416 residues) expressed in bacterial expression system at 1 uM by BROMOscan assay
In short: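 BROMOscan bromodomain cross-screen run by an outside service, compound at 1 µM against 32 recombinant bromodomains. Binding given as percent of control.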

[8] = target: Leukocyte tyrosine kinase receptor (Homo sapiens) (UniProt P29376); experiment: Inhibition of recombinant human LTK (450 to end residues) at 10 uM using GEEPLYWSFPAKKK as substrate measured after 40 mins in presence of [gamma33P]ATP by scintillation counting method
[9] = target: Ephrin type-A receptor 2 (Homo sapiens) (UniProt P29317); experiment: Inhibition of recombinant human EphA2 (596 to 900 residues) at 10 uM using poly(Glu, Tyr) 4:1 as substrate measured after 40 mins in presence of [gamma33P]ATP by scintillation counting method
[10] = target: Cyclin-Y/Cyclin-dependent kinase 16 (Homo sapiens) (UniProt Q00536+Q8ND76); experiment: Inhibition of recombinant full length human CDK16/cyclinY at 10 uM using PKSPKARKKL as substrate measured after 120 mins in presence of [gamma33P]ATP by scintillation counting method; assay type: protein-complex assay
[11] = target: Serine/threonine-protein kinase ULK3 (Homo sapiens) (UniProt Q6PHR2); experiment: Inhibition of recombinant full-length human ULK3 at 10 uM using casein as substrate measured after 40 mins in presence of [gamma33P]ATP by scintillation counting method
[12] = target: Serine/threonine-protein kinase MRCK alpha (Homo sapiens) (UniProt Q5VT25); experiment: Inhibition of recombinant human MRCKalpha (1 to 473 residues) at 10 uM using KKRNRTLTV as substrate measured after 40 mins in presence of [gamma33P]ATP by scintillation counting method
[13] = target: Tyrosine-protein kinase HCK (Homo sapiens) (UniProt P08631); experiment: Inhibition of recombinant human HCK (230 to 497 residues) at 10 uM using Cdc2 peptide as substrate measured after 40 mins in presence of [gamma33P]ATP by scintillation counting method
[14] = target: Mitogen-activated protein kinase 13 (Homo sapiens) (UniProt O15264); experiment: Inhibition of recombinant full-length human SAPK4 at 10 uM using myelin basic protein as substrate measured after 40 mins in presence of [gamma33P]ATP by scintillation counting method
[15] = target: Tyrosine-protein kinase BTK (Homo sapiens) (UniProt Q06187); experiment: Inhibition of full-length recombinant human BTK at 10 uM using KVEKIGEGTYGVVYK as substrate measured after 40 mins in presence of [gamma33P]ATP by scintillation counting method; in short: as §1
[16] = target: Serine/threonine-protein kinase BRSK1 (Homo sapiens) (UniProt Q8TDC3); experiment: Inhibition of recombinant human BrSK1 (2 to end residues) at 10 uM using KKKVSRSGLYRSPSMPENLNRPR as substrate measured after 120 mins in presence of [gamma33P]ATP by scintillation counting method
[17] = test system: Hepatocyte growth factor receptor (Homo sapiens), P08581 [Y1230H]; experiment: Inhibition of recombinant human MET A1209G/V1290L/Y1248H mutant (974 to end residues) at 10 uM using KKKGQEEEYVFIE as substrate measured after 40 mins in presence of [gamma33P]ATP by scintillation counting method
[18] = target: Receptor tyrosine-protein kinase erbB-4 (Homo sapiens) (UniProt Q15303); experiment: Inhibition of recombinant human ErbB4 (706 to 991 residues) at 10 uM using poly (Glu, Tyr) 4:1 as substrate measured after 40 mins in presence of [gamma33P]ATP by scintillation counting method
[19] = target: Myosin light chain kinase, smooth muscle (Homo sapiens) (UniProt Q15746); experiment: Inhibition of recombinant human MLCK (1425 to 1771 residues) at 10 uM using […] as substrate measured after 40 mins in presence of [gamma33P]ATP by scintillation counting method
[20] = target: Ephrin type-A receptor 7 (Homo sapiens) (UniProt Q15375); experiment: Inhibition of recombinant human EphA7 (613 to 909 residues) at 10 uM using KTFCGTPEYLAPEVRREPRILSEEEQEMFRDFDYIADWC as substrate measured after 40 mins in presence of [gamma33P]ATP by scintillation counting method
[21] = target: Insulin-like growth factor 1 receptor (Homo sapiens) (UniProt P08069); experiment: Inhibition of recombinant human IGF1R (959 to end residues) at 10 uM using KKKSPGEYVNIEFG as substrate measured after 40 mins in presence of [gamma33P]ATP by scintillation counting method
Insulin-like growth factor 1 receptor (Homo sapiens), sequence (P08069 31-736 limits assumed): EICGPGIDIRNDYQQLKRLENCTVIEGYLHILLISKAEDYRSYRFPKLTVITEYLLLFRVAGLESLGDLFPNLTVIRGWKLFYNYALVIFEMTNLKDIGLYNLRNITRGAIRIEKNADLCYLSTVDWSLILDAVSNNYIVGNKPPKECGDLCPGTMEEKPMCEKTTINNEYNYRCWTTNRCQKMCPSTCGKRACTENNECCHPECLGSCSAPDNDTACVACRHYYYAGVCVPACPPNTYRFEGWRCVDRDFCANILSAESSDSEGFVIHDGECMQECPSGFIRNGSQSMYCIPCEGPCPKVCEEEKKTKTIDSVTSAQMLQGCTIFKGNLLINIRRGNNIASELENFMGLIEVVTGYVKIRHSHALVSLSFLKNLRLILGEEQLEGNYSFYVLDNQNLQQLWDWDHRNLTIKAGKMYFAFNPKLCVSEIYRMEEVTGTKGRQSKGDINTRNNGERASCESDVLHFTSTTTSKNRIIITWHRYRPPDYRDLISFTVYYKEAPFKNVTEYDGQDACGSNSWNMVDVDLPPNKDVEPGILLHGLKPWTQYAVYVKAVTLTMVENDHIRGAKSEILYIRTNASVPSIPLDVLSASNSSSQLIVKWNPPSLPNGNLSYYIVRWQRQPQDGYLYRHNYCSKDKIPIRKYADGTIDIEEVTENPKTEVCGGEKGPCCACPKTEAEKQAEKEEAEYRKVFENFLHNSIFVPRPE
Insulin-like growth factor 1 receptor (Homo sapiens), sequence (P08069 741-1367 limits assumed): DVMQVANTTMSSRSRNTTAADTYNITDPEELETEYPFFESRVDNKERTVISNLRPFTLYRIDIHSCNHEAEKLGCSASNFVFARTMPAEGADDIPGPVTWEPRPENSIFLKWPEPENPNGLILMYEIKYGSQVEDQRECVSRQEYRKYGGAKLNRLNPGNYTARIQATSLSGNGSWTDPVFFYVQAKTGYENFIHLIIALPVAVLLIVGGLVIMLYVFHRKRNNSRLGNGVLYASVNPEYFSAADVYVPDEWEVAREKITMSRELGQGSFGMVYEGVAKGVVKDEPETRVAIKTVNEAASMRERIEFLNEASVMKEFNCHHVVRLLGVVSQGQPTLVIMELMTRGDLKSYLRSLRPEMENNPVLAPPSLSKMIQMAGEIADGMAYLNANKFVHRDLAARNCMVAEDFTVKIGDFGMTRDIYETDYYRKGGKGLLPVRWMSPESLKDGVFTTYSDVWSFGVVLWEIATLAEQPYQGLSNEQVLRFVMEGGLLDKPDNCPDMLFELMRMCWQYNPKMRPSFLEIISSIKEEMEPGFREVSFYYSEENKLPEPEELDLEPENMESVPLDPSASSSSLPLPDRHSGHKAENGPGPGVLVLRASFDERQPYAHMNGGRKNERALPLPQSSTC

Bone morphogenetic protein receptor type-1B (Homo sapiens), sequence (O00238 whole entry): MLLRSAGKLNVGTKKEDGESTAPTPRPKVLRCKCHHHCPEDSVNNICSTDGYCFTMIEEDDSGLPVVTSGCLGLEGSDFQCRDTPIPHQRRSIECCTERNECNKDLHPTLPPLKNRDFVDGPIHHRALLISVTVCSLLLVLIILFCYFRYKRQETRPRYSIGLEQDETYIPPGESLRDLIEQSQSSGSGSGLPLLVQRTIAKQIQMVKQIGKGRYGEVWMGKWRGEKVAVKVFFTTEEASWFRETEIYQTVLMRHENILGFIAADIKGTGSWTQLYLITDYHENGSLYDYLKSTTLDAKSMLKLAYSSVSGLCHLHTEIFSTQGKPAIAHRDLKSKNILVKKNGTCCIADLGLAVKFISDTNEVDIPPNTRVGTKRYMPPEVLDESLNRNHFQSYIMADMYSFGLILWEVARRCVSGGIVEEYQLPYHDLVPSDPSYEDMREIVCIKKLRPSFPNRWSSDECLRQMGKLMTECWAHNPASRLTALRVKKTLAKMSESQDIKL
Serine/threonine-protein kinase ULK3 (Homo sapiens), sequence (Q6PHR2 whole entry, the tested form may be a part): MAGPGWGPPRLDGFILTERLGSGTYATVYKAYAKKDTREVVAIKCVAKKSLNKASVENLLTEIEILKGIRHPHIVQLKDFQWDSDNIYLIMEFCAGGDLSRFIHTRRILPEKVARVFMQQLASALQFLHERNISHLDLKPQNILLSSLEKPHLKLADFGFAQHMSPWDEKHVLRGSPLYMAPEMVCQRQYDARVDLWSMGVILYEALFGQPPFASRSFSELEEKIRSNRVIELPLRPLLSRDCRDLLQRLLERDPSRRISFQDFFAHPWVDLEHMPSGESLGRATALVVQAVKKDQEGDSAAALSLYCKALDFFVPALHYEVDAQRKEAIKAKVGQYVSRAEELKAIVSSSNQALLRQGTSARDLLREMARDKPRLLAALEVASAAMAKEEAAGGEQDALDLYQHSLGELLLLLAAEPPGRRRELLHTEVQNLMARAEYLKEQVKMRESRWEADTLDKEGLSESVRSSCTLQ
Tyrosine-protein kinase HCK (Homo sapiens), sequence (P08631 2-526 limits assumed): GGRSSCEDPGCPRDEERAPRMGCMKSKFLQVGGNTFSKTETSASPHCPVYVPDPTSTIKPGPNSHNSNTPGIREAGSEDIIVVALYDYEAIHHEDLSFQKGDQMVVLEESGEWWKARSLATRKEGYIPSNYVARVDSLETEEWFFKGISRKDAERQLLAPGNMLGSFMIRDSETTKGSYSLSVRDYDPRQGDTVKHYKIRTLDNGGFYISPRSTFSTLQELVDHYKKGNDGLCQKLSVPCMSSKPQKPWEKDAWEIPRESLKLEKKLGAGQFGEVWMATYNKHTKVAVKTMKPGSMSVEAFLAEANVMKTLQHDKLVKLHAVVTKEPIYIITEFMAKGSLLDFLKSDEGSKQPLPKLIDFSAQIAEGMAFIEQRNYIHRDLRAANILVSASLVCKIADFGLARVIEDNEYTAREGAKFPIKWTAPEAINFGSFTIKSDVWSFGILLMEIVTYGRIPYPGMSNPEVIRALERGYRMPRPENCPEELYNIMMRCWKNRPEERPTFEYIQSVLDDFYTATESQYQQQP
5'-AMP-activated protein kinase catalytic subunit alpha-2 (Homo sapiens), sequence (P54646 whole entry, looked up): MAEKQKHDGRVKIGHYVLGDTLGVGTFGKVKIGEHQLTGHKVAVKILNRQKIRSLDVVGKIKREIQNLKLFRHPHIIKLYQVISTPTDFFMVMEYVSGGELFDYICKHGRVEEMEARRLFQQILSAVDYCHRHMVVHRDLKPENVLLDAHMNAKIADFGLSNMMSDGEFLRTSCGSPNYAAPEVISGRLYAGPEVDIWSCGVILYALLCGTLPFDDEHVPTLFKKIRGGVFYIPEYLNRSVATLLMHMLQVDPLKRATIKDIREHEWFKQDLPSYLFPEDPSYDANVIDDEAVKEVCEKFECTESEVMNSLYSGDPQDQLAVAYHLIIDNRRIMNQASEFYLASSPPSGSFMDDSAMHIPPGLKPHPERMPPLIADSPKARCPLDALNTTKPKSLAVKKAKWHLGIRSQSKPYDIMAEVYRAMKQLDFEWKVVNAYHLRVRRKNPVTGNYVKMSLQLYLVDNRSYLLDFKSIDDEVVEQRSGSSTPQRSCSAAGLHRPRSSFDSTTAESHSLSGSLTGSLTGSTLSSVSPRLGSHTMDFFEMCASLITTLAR
Mitogen-activated protein kinase 13 (Homo sapiens), sequence (O15264 whole entry): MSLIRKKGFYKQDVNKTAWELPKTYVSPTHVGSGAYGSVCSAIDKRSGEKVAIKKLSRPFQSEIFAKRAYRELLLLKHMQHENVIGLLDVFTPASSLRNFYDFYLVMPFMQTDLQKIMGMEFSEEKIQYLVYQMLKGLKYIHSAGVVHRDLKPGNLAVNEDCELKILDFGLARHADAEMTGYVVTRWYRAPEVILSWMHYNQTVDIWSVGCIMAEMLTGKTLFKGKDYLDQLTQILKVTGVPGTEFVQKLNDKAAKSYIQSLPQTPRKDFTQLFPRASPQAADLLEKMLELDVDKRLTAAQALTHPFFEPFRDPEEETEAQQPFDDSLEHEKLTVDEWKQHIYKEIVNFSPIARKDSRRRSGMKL
Leukocyte tyrosine kinase receptor (Homo sapiens), sequence (P29376 whole entry, the tested form may be a part): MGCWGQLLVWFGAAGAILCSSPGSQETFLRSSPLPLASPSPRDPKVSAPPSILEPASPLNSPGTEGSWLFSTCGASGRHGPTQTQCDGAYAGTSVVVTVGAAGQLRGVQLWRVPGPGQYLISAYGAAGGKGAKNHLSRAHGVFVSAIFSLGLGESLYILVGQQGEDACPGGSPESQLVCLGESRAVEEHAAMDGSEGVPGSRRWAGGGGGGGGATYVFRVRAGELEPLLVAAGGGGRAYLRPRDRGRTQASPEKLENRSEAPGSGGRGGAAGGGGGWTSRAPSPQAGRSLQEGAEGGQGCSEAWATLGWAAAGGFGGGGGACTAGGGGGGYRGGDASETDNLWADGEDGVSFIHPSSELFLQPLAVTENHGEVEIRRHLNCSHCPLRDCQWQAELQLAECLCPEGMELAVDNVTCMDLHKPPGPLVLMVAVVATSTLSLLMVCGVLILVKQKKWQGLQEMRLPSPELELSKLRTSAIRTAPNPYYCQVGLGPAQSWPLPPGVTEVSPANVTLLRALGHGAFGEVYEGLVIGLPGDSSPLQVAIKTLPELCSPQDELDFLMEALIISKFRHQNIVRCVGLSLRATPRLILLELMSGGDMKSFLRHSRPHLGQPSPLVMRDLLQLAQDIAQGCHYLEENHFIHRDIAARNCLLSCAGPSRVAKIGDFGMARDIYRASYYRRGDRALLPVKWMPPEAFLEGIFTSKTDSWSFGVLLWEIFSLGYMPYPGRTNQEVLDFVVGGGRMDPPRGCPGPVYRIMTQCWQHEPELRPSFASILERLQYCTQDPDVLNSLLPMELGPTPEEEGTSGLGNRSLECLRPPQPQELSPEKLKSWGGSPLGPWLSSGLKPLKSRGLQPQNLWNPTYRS

CN1C[C@H](Nc2nc3cc[nH]c3c(=O)n2C)C[C@H](c2ccc3c(c2)OCCO3)C1
inactive: inhibition [1] | inhibition [2] | inhibition [3] | inhibition [4] | inhibition [6] | Activity [7] | inhibition [8] | inhibition [9] | inhibition [10] | inhibition [11] | inhibition [12] | inhibition [13] | inhibition [14] | inhibition [15] | inhibition [16] | inhibition [17] | inhibition [18] | inhibition [19] | inhibition [20] | inhibition [21]
5.3 °C: ΔTm [5]
